Laboratory results reported in ChEMBL document CHEMBL1833961, “Homology modeling in tandem with 3D-QSAR analyses: a computational approach to depict the agonist binding site of the human CB2 receptor” (Eur J Med Chem, 2011).

Tests used:
Type in all cases: cell-based
Cannabinoid receptor 1 [1] = molecular target: T1, Cannabinoid receptor 1 (Homo sapiens, UniProt P21554); test: Displacement of [3H]-CP-55,940 from human CB1 receptor expressed in human HEK293 cells at 10 uM after 90 mins by radioligand assay
How it was run: (§1)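 Percent displacement of [3H]-CP 55,940 (0.5 nM) from human recombinant CB1 in HEK-293 cell membranes (Bmax 2.5 pmol/mg protein), with a single inhibitor concentration of 1 or 10 µM. Incubation was 90 min at 30 °C, and nonspecific binding was defined with 10 uM WIN 55212-2.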

Cannabinoid receptor 2 [2] = molecular target: T2, Cannabinoid receptor 2 (Homo sapiens, UniProt P34972); test: Displacement of [3H]-WIN 55,212-2 from human CB2 receptor expressed in human HEK293 cells at 10 uM after 90 mins by radioligand assay
Cannabinoid receptor 2 [3] = molecular target: T2, Cannabinoid receptor 2; test: Displacement of [3H]-WIN 55,212-2 from human CB2 receptor expressed in human HEK293 cells after 90 mins by radioligand assay
Cannabinoid receptor 1 [4] = molecular target: T1, Cannabinoid receptor 1; test: Displacement of [3H]-CP-55,940 from human CB1 receptor expressed in human HEK293 cells after 90 mins by radioligand assay
How it was run: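 Membranes from HEK-293 cells transfected with human recombinant CB1 (Bmax 2.5 pmol/mg protein) were incubated with 0.14 nM [3H]-CP-55,940 (Kd 0.18 nM) and increasing compound concentrations for 90 min at 30 °C. Nonspecific binding was defined with 10 uM WIN 55212-2. Ki was calculated from IC50 by Cheng–Prusoff.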

Cannabinoid receptor 2 [5] = molecular target: T2, Cannabinoid receptor 2; test: Displacement of [3H]-WIN 55,212-2 from human CB2 receptor expressed in human HEK293 cells at 1 uM after 90 mins by radioligand assay
Cannabinoid receptor 1 [6] = molecular target: T1, Cannabinoid receptor 1; test: Displacement of [3H]-CP-55,940 from human CB1 receptor expressed in human HEK293 cells at 1 uM after 90 mins by radioligand assay; how it was run: as §1

T1 sequence (P21554 whole entry): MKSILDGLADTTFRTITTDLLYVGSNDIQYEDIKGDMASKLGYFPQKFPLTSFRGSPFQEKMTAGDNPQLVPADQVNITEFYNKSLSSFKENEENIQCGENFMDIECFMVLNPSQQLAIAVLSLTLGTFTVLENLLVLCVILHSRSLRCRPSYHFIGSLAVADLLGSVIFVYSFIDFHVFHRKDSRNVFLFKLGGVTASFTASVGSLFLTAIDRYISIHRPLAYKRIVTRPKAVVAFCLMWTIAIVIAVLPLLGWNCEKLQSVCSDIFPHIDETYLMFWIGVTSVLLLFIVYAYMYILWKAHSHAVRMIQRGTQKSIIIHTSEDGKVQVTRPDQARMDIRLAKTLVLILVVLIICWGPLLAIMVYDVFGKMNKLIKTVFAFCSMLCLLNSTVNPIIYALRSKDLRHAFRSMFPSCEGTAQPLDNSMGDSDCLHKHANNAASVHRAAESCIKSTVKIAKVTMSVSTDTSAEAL
T2 sequence (P34972 whole entry): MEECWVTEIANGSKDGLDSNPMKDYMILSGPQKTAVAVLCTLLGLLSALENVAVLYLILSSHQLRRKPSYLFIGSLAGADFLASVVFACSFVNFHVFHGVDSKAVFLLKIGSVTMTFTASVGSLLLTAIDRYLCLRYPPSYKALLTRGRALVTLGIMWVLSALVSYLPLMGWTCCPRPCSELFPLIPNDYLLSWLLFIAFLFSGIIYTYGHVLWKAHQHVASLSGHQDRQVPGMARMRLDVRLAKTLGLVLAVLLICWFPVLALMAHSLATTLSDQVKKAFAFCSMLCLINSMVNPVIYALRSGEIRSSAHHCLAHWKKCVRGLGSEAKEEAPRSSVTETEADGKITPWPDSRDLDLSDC

Row | Compound | Activity (Cannabinoid receptor 1 [1]) | Activity (Cannabinoid receptor 2 [2]) | IC50 (Cannabinoid receptor 2 [3]) | Ki (Cannabinoid receptor 2 [3]; read-out: Ki) | IC50 (Cannabinoid receptor 1 [4]) | Ki (Cannabinoid receptor 1 [4]) | Ki (Cannabinoid receptor 2 [3]; read-out: pKi (converted)) | Activity (Cannabinoid receptor 2 [5]) | Activity (Cannabinoid receptor 1 [6])
1 | CCOC(=O)/C(=C/c1cn(CCN2CCCCC2)c2ccccc12)C(=O)c1ccccc1 | 25.1% | 70.8% | 5480 nM | 1390 nM | > 10000 nM | > 10000 nM |  |  | 
2 | CC1(C)C(C(=O)c2cn(CC3CCOCC3)c3c(CC4CCOCC4)c4c(cc23)OCO4)C1(C)C |  |  |  |  |  |  | 1.02 nM |  | 
3 | N#C/C(=C\c1cn(CCN2CCCCC2)c2ccccc12)S(=O)(=O)c1ccccc1 | 83% | 101% |  | 7.5 nM |  |  |  |  | 
4 | N#C/C(=C\c1cn(CCN2CCOCC2)c2ccccc12)S(=O)(=O)c1ccccc1 |  |  | 40.1 nM | 10.2 nM | 155 nM | 62 nM |  | 95.9% | 85%
5 | CCOC(=O)/C(=C/c1cn(CCN2CCOCC2)c2ccccc12)C(=O)c1ccccc1 | 43.2% | 66% | 6220 nM | 1580 nM | > 10000 nM | > 10000 nM |  |  | 
